Laboratory results: article PMC11522000 (Nature Microbiology, 2024)

Columns and labels:
C. parvum [1] = assay: Neonatal calf efficacy study; format: in vivo, neonatal calves
In short: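 Infected neonatal calves received test compound orally by dosing syringe every 12 h for 7 days at 10 mg/kg birth weight, at least 2 h after feeding. Controls were vehicle-treated calves. The negative-control calf was sham-challenged so staff stayed blinded during dosing, clinical scoring of faecal consistency and faecal qPCR for oocysts.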

[2] = In vivo pharmacokinetic analysis; parameters: species or system rat; details: portal vein cannulated rats, oral
[3] = In vivo pharmacokinetics, all tested preclinical species; details: male, mouse, rat, dog, plasma, po
In short: (§1)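 Animals were male C57BL/6 mice (8–10 weeks), Wistar rats (8–10 weeks) and beagle dogs (12–14 weeks). Each received oral and i.v. doses, with plasma sampling for PK parameters.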

C. parvum [4] = assay: Washout assay, nanoluciferase-expressing C. parvum; format: cell-based, Cryptosporidium parvum; details: exposure 2–6 h post infection
In short: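 HCT-8 cells were grown to ~90% confluence, then infected with 400 nanoluciferase-expressing oocysts per well. Before infection, oocysts were primed for excystation with 10 mM HCl in water (10 min, 37 °C), then 2 mM sodium taurocholate in DPBS with Ca/Mg (10 min, 16 °C). Luminescence was read over time. RLU taken soon after infection served as day 0 and was used to normalize each timepoint.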

[5] = Stability in intestinal S9 fraction; format: in vitro ADME; details: dog
In short: (§2)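 Test compound added to intestinal S9 fraction of each species to start the reaction. Incubated in a shaking water bath at 37 °C, with samples taken at sequential timepoints. Samples quenched with ice-cold acetonitrile and analysed by LC-MS/MS. Half-life calculated from the rate of parent compound depletion.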

[6] = Neonatal calf pharmacokinetics; format: in vivo; details: bovine, plasma, po, 10 mg/kg
In short: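 Calves were dosed orally at 10 mg/kg birth weight every 12 h, at least 2 h after feeding. On day 1, blood was drawn before dosing and at several timepoints up to 12 h.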

C. parvum [7] = assay: DNA synthesis; format: cell-based, Cryptosporidium parvum; details: compound at 3 h post infection, EdU at 9 h
In short: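 HCT-8 cells were seeded at 5,000–25,000 per well on fibronectin-coated glass-bottom plates to reach 90–100% confluence, then infected with triggered oocysts. After 3 h at 37 °C, test compound or controls were added (DMSO neutral, cladosporin active) and incubation continued to about 9 h post infection. EdU was detected, vacuoles stained with VVL and nuclei with Hoechst, and wells imaged with a 40x objective.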

[8] = 2 weeks GLP dog toxicology study with toxicokinetics; format: in vivo; details: for AUC(0-t): AUC0-8, dog
[9] = In vivo pharmacokinetic analysis; details: male, Beagle, dog, plasma
In short: as §1

ATM = ATM (Homo sapiens, UniProt Q13315); assay: Kinase assay panel; format: biochemical
ATM, sequence (Q13315 whole entry): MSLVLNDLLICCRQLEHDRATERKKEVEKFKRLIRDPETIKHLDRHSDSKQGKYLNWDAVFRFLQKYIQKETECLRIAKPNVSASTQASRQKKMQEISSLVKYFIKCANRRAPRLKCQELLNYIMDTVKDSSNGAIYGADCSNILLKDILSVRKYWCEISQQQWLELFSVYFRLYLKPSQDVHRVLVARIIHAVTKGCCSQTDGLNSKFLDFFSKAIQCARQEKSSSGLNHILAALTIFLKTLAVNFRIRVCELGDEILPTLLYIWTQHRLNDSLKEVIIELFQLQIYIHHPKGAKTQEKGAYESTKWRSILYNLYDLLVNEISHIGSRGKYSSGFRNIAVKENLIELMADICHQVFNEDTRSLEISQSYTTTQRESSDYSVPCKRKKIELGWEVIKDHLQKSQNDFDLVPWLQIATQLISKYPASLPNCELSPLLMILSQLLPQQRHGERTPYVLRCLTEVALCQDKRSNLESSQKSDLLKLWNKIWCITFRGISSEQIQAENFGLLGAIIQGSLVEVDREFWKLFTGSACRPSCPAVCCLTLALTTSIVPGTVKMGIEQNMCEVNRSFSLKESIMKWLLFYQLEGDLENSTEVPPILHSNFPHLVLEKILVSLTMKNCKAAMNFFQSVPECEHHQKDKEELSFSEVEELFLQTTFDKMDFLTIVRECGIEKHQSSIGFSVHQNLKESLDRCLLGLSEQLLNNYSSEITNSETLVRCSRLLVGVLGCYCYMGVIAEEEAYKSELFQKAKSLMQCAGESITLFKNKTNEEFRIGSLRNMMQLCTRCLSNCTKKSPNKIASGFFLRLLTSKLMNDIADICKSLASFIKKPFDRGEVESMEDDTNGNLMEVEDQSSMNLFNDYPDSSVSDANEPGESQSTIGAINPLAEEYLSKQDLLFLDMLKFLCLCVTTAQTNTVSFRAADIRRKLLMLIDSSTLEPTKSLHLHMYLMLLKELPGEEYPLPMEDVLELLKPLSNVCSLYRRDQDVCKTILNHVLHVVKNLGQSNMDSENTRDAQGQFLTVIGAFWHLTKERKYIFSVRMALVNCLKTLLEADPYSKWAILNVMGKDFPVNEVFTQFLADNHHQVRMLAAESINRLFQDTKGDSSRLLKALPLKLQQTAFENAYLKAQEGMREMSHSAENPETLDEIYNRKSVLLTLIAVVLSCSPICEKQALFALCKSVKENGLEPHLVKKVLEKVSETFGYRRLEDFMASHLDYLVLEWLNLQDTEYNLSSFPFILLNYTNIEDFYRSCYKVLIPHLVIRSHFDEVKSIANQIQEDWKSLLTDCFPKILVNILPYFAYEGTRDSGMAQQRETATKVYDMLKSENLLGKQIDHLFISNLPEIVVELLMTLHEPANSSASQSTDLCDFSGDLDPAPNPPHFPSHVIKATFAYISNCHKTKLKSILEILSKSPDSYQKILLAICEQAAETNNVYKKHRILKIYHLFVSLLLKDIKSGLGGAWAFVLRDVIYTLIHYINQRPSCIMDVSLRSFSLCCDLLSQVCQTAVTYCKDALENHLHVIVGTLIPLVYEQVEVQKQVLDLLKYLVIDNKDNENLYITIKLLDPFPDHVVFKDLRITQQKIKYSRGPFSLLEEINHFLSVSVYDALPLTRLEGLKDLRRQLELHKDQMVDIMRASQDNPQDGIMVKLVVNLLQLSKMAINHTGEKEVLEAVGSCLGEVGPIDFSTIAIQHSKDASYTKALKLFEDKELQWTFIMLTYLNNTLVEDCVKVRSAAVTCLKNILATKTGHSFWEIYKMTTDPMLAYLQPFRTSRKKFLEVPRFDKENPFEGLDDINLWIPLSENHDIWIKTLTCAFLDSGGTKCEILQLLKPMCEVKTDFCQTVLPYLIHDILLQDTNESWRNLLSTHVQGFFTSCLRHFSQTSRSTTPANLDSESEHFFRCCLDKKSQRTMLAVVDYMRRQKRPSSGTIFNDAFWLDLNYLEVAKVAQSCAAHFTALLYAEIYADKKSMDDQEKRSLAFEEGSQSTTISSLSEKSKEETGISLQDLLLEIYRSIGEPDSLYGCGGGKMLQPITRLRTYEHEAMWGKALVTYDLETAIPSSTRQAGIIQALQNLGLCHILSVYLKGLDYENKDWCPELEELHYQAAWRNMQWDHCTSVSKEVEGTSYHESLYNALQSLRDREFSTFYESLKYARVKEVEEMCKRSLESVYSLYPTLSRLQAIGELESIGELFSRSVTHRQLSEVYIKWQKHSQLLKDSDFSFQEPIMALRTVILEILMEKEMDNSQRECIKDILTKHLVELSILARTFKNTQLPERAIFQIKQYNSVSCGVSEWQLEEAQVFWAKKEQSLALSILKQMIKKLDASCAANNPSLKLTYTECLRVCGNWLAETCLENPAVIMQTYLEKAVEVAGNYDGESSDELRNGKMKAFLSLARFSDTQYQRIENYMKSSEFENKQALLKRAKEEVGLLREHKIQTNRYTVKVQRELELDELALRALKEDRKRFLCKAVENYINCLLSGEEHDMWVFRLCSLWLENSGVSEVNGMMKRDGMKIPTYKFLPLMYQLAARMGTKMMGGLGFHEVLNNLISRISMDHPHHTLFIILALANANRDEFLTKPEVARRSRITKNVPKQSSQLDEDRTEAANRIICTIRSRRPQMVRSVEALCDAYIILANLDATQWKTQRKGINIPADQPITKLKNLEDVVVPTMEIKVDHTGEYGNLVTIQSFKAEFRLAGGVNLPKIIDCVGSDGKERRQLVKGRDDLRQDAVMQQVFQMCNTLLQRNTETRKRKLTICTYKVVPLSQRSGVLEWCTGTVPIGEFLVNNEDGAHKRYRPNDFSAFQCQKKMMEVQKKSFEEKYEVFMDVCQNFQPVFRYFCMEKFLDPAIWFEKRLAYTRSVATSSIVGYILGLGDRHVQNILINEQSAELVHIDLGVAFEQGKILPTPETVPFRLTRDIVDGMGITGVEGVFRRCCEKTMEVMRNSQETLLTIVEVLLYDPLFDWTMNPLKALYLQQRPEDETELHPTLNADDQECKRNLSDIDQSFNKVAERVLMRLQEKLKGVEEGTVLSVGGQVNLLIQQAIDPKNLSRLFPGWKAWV

Plasma stability = format: in vitro ADME; details: dog
In short: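 Test compound was added to plasma and incubated at 37 °C in a shaking water bath, with samples taken at sequential timepoints. Samples were quenched with ice-cold acetonitrile and analysed by LC-MS/MS, and half-life was calculated from the depletion rate.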

C. parvum [10] = assay: Time-kill assay, nanoluciferase-expressing C. parvum; format: cell-based, Cryptosporidium parvum
hCav1.2 = hCav1.2 (Homo sapiens, UniProt Q13936); assay: Patch clamp Cav1.2 Quattro; format: cell-based
In short: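 Each channel was stably expressed in HEK293 cells and tested by patch clamp with a 7-point concentration-response.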

[11] = 2 weeks GLP rat toxicology study with toxicokinetics; format: in vivo; details: both, Wistar; for AUC(0-t): AUC0-8, rat
In short: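 Male and female Wistar rats were about 7–8 weeks old at receipt and 9–10 weeks old at the start of dosing. They were dosed for 2 weeks at 50, 250 and 1000 mg/kg/day, with toxicokinetic plasma sampling.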

liver and duodenum = assay: In vivo rat Comet assay; details: up to 2000 mg/kg/day
In short: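 Liver and duodenum were sampled near Tmax after the second dose for the Comet assay.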

C. parvum [12] = assay: Live imaging of C. parvum in HCT-8 cells; format: cell-based, Cryptosporidium parvum; details: compound at 3 h post infection
[13] = Stability in intestinal S9 fraction; format: in vitro ADME, calf; details: bovine
In short: as §2

[14] = Stability in intestinal S9 fraction; format: in vitro ADME; details: rat
In short: as §2

[15] = test system: MDR-transfected MDCK cells; assay: MDCK MDR1 permeability and efflux; format: in vitro ADME; details: MDCK MDR1, basolateral to apical
human PXR = assay: PXR reporter gene assay; format: in vitro ADME
In short: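 CYP3A4 transactivation was measured in the human hepatoma line DPX-2, which overexpresses human PXR and carries a CYP3A4 promoter-luciferase reporter.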

Lipophilicity = format: physicochemical
Cytotoxicity assay = format: cell-based, human; details: human, HepG2 cells (ATCC CRL-10741), HepG2 CC50, 96 h
Plasma protein binding = format: in vitro ADME; details: rat
[16] = Hepatocytes metabolic stability; format: in vitro ADME; details: rat
In short: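 Test compound was incubated with liver microsomes or hepatocytes of each species, and parent depletion was quantified by LC-MS/MS. From this, in vitro half-life and intrinsic clearance were derived, along with predicted metabolic clearance and hepatic extraction ratio.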

TK6 cells = assay: In vitro micronucleus test in TK6 cells; format: cell-based
[17] = plasma, po, 1000 mg/kg/day, EDI048 1000 mg/kg/day, day 1
[18] = plasma, po, 1000 mg/kg/day, EDI048 1000 mg/kg/day, day 14

With CNC(=O)c1ccc(-c2cnn3ccc(C(=O)N(C)c4ccc(Cl)c(C(=O)OC)c4)cc23)cc1 [EDI048, methyl 2-chloro-5-(N-methyl-3-(4-(methylcarbamoyl)phenyl)pyrazolo[1,5-a]pyridine-5-carboxamido)benzoate] the tolerability in calves (C. parvum [1]; 10 mg kg^−1 every 12 h, 7 days) was “tolerated the full 7 day course of EDI048 treatment without compound-related abnormalities”, the “faecal consistency vs vehicle-treated calves” value (C. parvum [1]; P < 0.0001) was “improved faecal consistency” and the “faecal oocyst shedding vs vehicle-treated calves” value (C. parvum [1]; P = 0.0062) was “shed significantly fewer oocysts”. The “emergence of resistance during treatment” value (C. parvum [1]; calf model) was “resistance did not emerge”, the “time to signs of resolution of diarrhea” value (C. parvum [1]; post treatment) was no more than 48 h and the “recrudescence after cessation of treatment” value (C. parvum [1]; up to 7 days) was “No recrudescence of infection”. The “portal vein concentration relative to systemic levels” value [2] was ~ 40 fold, the bioavailability [3] was 0.4 to 5.6% and the “washout: effect of 4 h exposure on parasite growth” value (C. parvum [4]) was “does not affect parasite growth”. It also gave a half-life [5] greater than 240 min, a Tmax ([6]; infected calves with diarrhea) of 720 min and a Tmax ([6]; uninfected healthy calves) of 120 min. The “DNA synthesis (EdU incorporation)” value (C. parvum [7]) was “does not affect DNA synthesis”, the NOAEL at 14 days ([8]; both, beagle, dog, in vivo, po) was 1000 mg/kg/day and the Tmax ([8]; both, beagle, dog, plasma, oral, dog toxicity study) was no more than 75 min. It also gave an AUC(0-t) ([8]; both, beagle, dog, plasma, po, 1000 mg/kg/day, EDI048 1000 mg/kg/day, day 1) of 0.459 µg·h/mL, an AUC(0-t) ([8]; both, beagle, dog, plasma, po, 1000 mg/kg/day, EDI048 1000 mg/kg/day, day 14) of 0.634 µg·h/mL and a Cmax ([8]; both, beagle, dog, plasma, po, 1000 mg/kg/day, Cmax, dog, EDI048 1000 mg/kg/day, day 14) of 0.169 µg/mL. For the same compound, the Tmax ([8]; both, beagle, dog, plasma, po, 1000 mg/kg/day, dog, EDI048 1000 mg/kg/day, day 1) was 57 min, the Tmax ([8]; both, beagle, dog, plasma, po, 1000 mg/kg/day, dog, EDI048 1000 mg/kg/day, day 14) was 45 min and the “cardiovascular findings in dogs” value ([8]; up to 1000 mg/kg/day) was “no EDI048-related cardiovascular findings”. It also gave an AUC ([9]; iv, 0.1 mg/kg) of 77.9 nM·h, a Vd ([9]; iv, 0.1 mg/kg) of 1.54 L/kg and a clearance ([9]; iv, 0.1 mg/kg) of 2.74 L/h/kg. The half-life ([9]; iv, 0.1 mg/kg) was 33.6 min, the AUC ([9]; po, 0.3 mg/kg) was 11.8 nM·h and the Cmax ([9]; po, 0.3 mg/kg) was 5.2 nM. The Tmax ([9]; po, 0.3 mg/kg) was 45 min, the bioavailability ([9]; po, 0.3 mg/kg) was 5.6% and the IC50 (ATM) was 0.445 µM. The “selectivity ATM over CpPI(4)K inhibition” value (ATM) was greater than 100 fold, the “Plasma T1/2” value (Plasma stability) was greater than 120 min and the half-life (Plasma stability; Plasma T1/2, dog plasma) was greater than 240 min. For the same compound, the “concentration achieving maximum rate of parasite elimination” value (C. parvum [10]) was no less than 27 nM, the IC50 (hCav1.2) was greater than 50 µM and the NOAEL at 14 days ([11]; in vivo, po) was 1000 mg/kg/day. The Tmax ([11]; plasma, oral, rat toxicity study) was 30 min, the AUC(0-t) [11, 17] was 0.0111 µg·h/mL and the AUC(0-t) [11, 18] was 0.0186 µg·h/mL. It also gave a Cmax ([11]; plasma, po, 1000 mg/kg/day, Cmax, EDI048 1000 mg/kg/day, day 14) of 0.00413 µg/mL, a Tmax [11, 17] of 30 min and a Tmax [11, 18] of 30 min. The “In vivo rat Comet assay” value (liver and duodenum) was “Negative^e”, the “live imaging of infected HCT-8 cells” value (C. parvum [12]) was “parasites were arrested at the meront stage, preventing egress” and the half-life [13] was 175 min. For the same compound, the half-life [14] was greater than 240 min, the “Permeability B–A” value [15] was 7.92 / 12.9 / 1.62 ×10^−6 cm s^−1 and the “induction of human pregnane X receptor” value (human PXR) was “did not induce human pregnane X receptor”. It also gave a logD (Lipophilicity) of 2.7, a logP (Lipophilicity) of 3.65 and a CC50 at 96 h (Cytotoxicity assay) of 28.1 µM.
With CN(C(=O)c1ccn2ncc(-c3ccc(C(N)=O)cc3)c2c1)c1ccc(C#N)cn1 [KDU731, 3–(4-carbamoylphenyl)-N-(5-cyanopyridin-2-yl)-N-methylpyrazolo [1,5-a]pyridine-5-carboxamide, reference compound] the “% Plasma protein binding” value (Plasma protein binding) was 87.7%, the “Hepatocytes ER” value [16] was 36% and the hepatocyte CLint ([16]; hepatocytes) was 6.9 µL/min/1e6 cells. The “In vitro TK6 Micronucleus (MN) test” value (TK6 cells) was “Negative”.
